# H9c2 protect = cardioprotection against H2O2-induced cell death, primary screen, uHTS, H9c2 cells, ATPLite luminescence; H9c2 cardiomyocytes, H2O2 injury protection, 2 h; protection from H2O2 cell death, % at 20 µM; 360,000 compounds, 0.63% hits;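 active = compounds giving at least 50% protection of heart cells from peroxide-induced death in the single-dose screen, raw or plate-pattern-corrected value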;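 note: 0% = DMSO wells with peroxide and 100% = DMSO wells without peroxide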
# Fh CTSL1 inh = Fasciola hepatica cathepsin L1 inhibitors, primary screen, counter-screen for PFM18AAP inhibitor project, biochemical, QFRET, fluorogenic peptide substrate. recombinant F. hepatica cathepsin L1, Z-Leu-Arg-MCA fluorescence. inhibition, % at 5.96 µM. 300,000 compounds, 0.49% hits;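 active = inhibition above the mean of all tested compounds plus 3 SD, set per screening campaign, cut at about 17% in these data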;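 note: 0% = plate median of test compound wells and 100% = 1 µM Z-Phe-Ala-diazomethylketone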
# GASC-1 inh = inhibitors of GASC-1 histone demethylase, primary screen, biochemical, fluorescence, DELFIA europium. 330,000 compounds, 0.069% hits. Lysine-specific demethylase 4C (Homo sapiens), Q9H3R0. AID 2099, 2009. GST-JMJD2C(1-420) H3K9me3 demethylation. inhibition, % at 2.35 µM;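 active = more than half of a compound's replicate wells show inhibition beyond 50%, single wells judged on their own value; inconclusive = some, but no more than half, of replicates pass 50% inhibition; inactive = no replicate passes 50% inhibition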;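 note: signal counts dimethyl H3K9 product captured on neutravidin plate; 0% = median of DMSO wells and 100% = 0.3 times that DMSO median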
# p-CIP stab down = p/CIP-EGFP fusion destabilizers, primary screen, fluorescence, F442A cells | Q05BA5 | 16 h | decrease of EGFP signal, % at 10 µM | 290,000 compounds, 0.01% hits | AID 1984, 2009;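 active = EGFP signal decrease of at least 30% at 10 µM or well 3 SD below plate mean, unless failing retest; inactive = the rest, including hits failing retest or dose response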
# T cruzi inh = inhibitors of intracellular T. cruzi growth, primary screen, luminescence, NIH3T3 host cells; T. cruzi beta-gal in NIH3T3, 90 h; inhibition, % (test concentration not listed); 300,000 compounds, 1.4% hits; AID 1885, 2009;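 active = mean inhibition across valid replicates above about 55%, limit read from the data; inconclusive = mean below that limit but half or more replicates reach it; inactive = mean below it, under half of replicates reach it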;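 note: signal also drops with host cell toxicity which is not excluded here; 0% = plate median of DMSO wells and 100% = zero luminescence signal; higher percent means less beta-gal luminescence so fewer parasites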
#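 System – NIH/3T3 host cells with β-galactosidase reporter T. cruzi · Doses – single 50 nL compound addition per well in DMSO · Reagent – 5000 T. cruzi trypomastigotes/well · Medium – Low-serum DMEM with 2% FBS · Timing – ≥90 h infection period, 3 h prior cell attachment · Evaluation – parasite load inhibition, % · Technique – GalScreen luminescence, 60 min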
# PP5 primary = PP5 phosphatase inhibitors, primary screen, biochemical, fluorescence. Serine/threonine-protein phosphatase 5 (Homo sapiens), P53041. purified PP5c, OMFP substrate fluorescence. inhibition, % at 6.7 µM. 320,000 compounds, 0.18% hits. AID 1987, 2009;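 active = inhibition above the campaign's mean inhibition across all tested compounds plus 3 SD, cut at about 9.5% in these data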;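 note: 0% = DMSO only and 100% = 100 µM cantharidin control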
# * marks the source's active call; other numbers are inactive results; u = inconclusive; x = no result shown. The list is not random: actives were taken first. Their share in the collection is about 2.4%.
SMILES,H9c2 protect,Fh CTSL1 inh,GASC-1 inh,p-CIP stab down,T cruzi inh,PP5 primary
O=C(c1ccccc1)c1ccc(OCCCN2CCCC2)cc1,3,5,0,-7,55*,1
CCOc1ccccc1CNC(=O)C1CCN(c2nnc(C)c3c(C)n(-c4ccc(C)cc4)nc23)CC1,-20,4,15,-10,57*,0
COc1ccc(-c2cc(C#N)nc(N3CCN(C)CC3)n2)cc1,1,0,-9,-26,66*,3
CCC(C)(C)n1nnnc1C(c1ccncc1)N1CCC(Cc2ccccc2)CC1 (configuration not stated),-3,0,-5,-6,65*,3
COc1ccccc1CN(Cc1cccnc1)S(=O)(=O)c1ccc(-n2cnnn2)c(OC)c1,-4,-3,38,-13,35,0
CCN(CC)S(=O)(=O)c1ccc(NN=C2CCN(C)CC2)c([N+](=O)[O-])c1,0,1,48,9,58*,0
CCCCCCCN1CCC(=O)N([C@H](CO)CC(C)C)CC1,-3,8,3,-2,-7,-9
CC(C)C(NC(=O)C1(NC(=O)OCc2ccccc2)CCCC1)C(=O)O (configuration not stated),-1,x,x,x,x,x
COc1ccc(N(C)S(=O)(=O)c2cccc(C(=O)NC3CCCC3)c2)cc1,-1,-2,-12,-7,-11,3
Cc1cc2ccccn2c1C(=O)c1cc([N+](=O)[O-])cc([N+](=O)[O-])c1,-14,4,-6,5,65*,2
COc1cc(-c2cc(C(=O)Nc3ccc(O)cc3)c3ccccc3n2)cc(OC)c1OC,18,-1,1,7,-13,3
CC1(C(=O)NS(=O)(=O)c2cccc(Cl)c2)CCN1C(=O)CCc1ccccc1 (configuration not stated),-7,x,x,x,x,x
CC1CCCC(N2CCN(C(=O)c3ccc([N+](=O)[O-])cc3)CC2)C1 (configuration not stated),0,x,4,0,-1,x
CCOc1ccc(NC(=O)CC2C(=O)N(C)C(=S)N2Cc2ccco2)cc1 (configuration not stated),3,0,-7,-5,-26,-1
COc1ccc(CCCC(=O)N/N=C/c2ccccc2OC)cc1,-1,0,2,-2,-7,0
Cc1ccc(CN2CCSc3ccc(C(=O)NC4CCN(Cc5ccccc5)CC4)cc32)cc1,1,1,-1,-9,57*,-1
COc1ccc(CNc2ccc3c(c2)CCC3)cc1Br,-4,2,-15,-5,47,1
COCCCNC(=O)c1ccccc1Oc1ccccc1,9,0,-13,-6,-2,1
CC1CCCC(NC(=O)CN2C(=O)NC(c3ccccc3)(c3ccccc3)C2=O)C1C (configuration not stated),-5,x,x,x,x,x
NS(=O)(=O)c1ccc(NCc2c(F)cccc2Cl)cc1,-6,x,14,-14,-20,x
CC(C)C[C@H](NC(=O)N1CC(=O)Nc2ccccc21)C(=O)N[C@@H](Cc1c[nH]c2ccccc12)C(=O)O,-3,22*,3,-5,-12,-1
COc1ccc(OC)c(NC(=O)c2sc3ncnc(N4CCN(c5ccccn5)CC4)c3c2C)c1,86*,0,-4,8,8,1
COc1cc(C(C)=O)ccc1OCC(=O)NCc1ccccc1CN1CCCC1,7,x,x,x,x,x
COc1cc(/C=N/NC(N)=S)ccc1OC(=O)c1ccc(C)cc1,-1,66*,-1,-4,15,4
Cc1c(C#N)c(NC(=O)CCl)n(Cc2ccccc2)c1C,-12,40*,-6,-18,u,0
SMILES,H9c2 protect,Fh CTSL1 inh,GASC-1 inh,p-CIP stab down,T cruzi inh,PP5 primary
Oc1c(N=NC(=S)Nc2ccccc2F)c2ccccc2n1Cc1ccccc1F,0,2,15,16,88*,2
CN(C)CCNC(=O)c1cc2sc3ccccc3c2s1,10,6,7,2,59*,0
Cc1onc(-c2ccccc2)c1CNS(=O)(=O)c1cccc(Br)c1,-3,-1,-1,-4,12,-1
Cc1ccc2c(CN3CCN(Cc4ccccc4)CC3)cc(=O)oc2c1,4,1,1,-2,59*,1
Cc1cc(OCCCCn2ccnc2)cc(C)c1Cl,-14,-5,x,-10,69*,0
CSc1nc(NCc2ccco2)c2sc3nc(C(C)C)c4c(c3c2n1)CC(C)(C)OC4,10,-4,7,5,8,3
Cc1ccc(NC(=O)c2cccc(S(=O)(=O)N3CCN(C)CC3)c2)cc1F,2,-2,1,-16,-8,4
C/C(=N\NC(=O)CCC(=O)N/N=C(\C)c1ccc(C)o1)c1ccc(C)o1,4,1,-3,x,-13,1
O=C(N/N=C/c1cc(Br)cc([N+](=O)[O-])c1O)c1ccc(NC(=O)c2ccc(F)cc2)cc1,49,2,6,3,19,3
CCCOc1ccc(CNCCCOCC)cc1OC,10,-3,-26,-4,63*,-1
O=C(Nc1nc2ccccc2s1)C1CCN(S(=O)(=O)c2cc([N+](=O)[O-])ccc2Cl)CC1,12,2,0,-25,59*,3
CCCOc1ccc(NC(=O)OC2CCN(C)CC2)cc1,17,2,5,-5,55*,-2
COc1ccccc1/C=C\C(=O)NCC(=O)N/N=C/c1cccc(OC)c1O,72*,2,4,-9,-11,0
O=C(Nc1ccc(Br)cc1)c1cc([N+](=O)[O-])cc([N+](=O)[O-])c1,-18,-4,-7,2,71*,1
CN(C)CCC1Sc2ccccc2Oc2ccccc21 (configuration not stated),-2,-5,-2,-6,26,0
Cc1c(C#N)c(N)nc2c3c(sc12)NC(=O)CC3c1ccc(Cl)cc1 (configuration not stated),50*,8,1,6,32,-1
CC(=O)O[C@H]1C(=O)[C@@]2(C)[C@H]([C@H](OC(=O)c3ccccc3)[C@]3(O)C[C@H](OC(=O)[C@H](O)[C@@H](NC(=O)c4ccccc4)c4ccccc4)C(C)=C1C3(C)C)[C@]1(OC(C)=O)CO[C@@H]1C[C@@H]2O,-2,19*,x,x,x,-4
Cc1ccccc1N(C(=O)c1snc(C(N)=O)c1N)C(C(=O)NCc1ccccc1)c1ccc(O)cc1 (configuration not stated),51*,4,0,-15,6,0
CCOC(=O)/C=C1/SCC(=O)N1CC(=O)c1ccc[nH]1,-4,x,x,x,x,x
